The list is not random: actives were taken first. Their share in the collection is about 8.8%.
M1 antag: blocks the rat M1 muscarinic receptor response to acetylcholine; P08482; CHO-M1 cells, Fluo-4 calcium, ACh EC80 antagonist mode; hits give low values; B-score at 10 µM; actives 3.4% (n = 64,000); AID 628;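 active means calcium fluorescence response, raw or row-and-column corrected B-score, differing from the plate sample mean either way at a set confidence level, mostly lower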
RORa activator: RORA (human) activation. P35398. CHO-K1 Gal4-RORA LBD luciferase reporter, luminescence; percent increase over mock-subtracted basal signal. activation, % at 10 µM. actives 1.5% (n = 65,000). AID 560;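 active means activation above the mean of all tested compounds plus 3 SD, cut at about 49% in these data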
Target sequence (P35398 whole entry, looked up, the tested form may be a part): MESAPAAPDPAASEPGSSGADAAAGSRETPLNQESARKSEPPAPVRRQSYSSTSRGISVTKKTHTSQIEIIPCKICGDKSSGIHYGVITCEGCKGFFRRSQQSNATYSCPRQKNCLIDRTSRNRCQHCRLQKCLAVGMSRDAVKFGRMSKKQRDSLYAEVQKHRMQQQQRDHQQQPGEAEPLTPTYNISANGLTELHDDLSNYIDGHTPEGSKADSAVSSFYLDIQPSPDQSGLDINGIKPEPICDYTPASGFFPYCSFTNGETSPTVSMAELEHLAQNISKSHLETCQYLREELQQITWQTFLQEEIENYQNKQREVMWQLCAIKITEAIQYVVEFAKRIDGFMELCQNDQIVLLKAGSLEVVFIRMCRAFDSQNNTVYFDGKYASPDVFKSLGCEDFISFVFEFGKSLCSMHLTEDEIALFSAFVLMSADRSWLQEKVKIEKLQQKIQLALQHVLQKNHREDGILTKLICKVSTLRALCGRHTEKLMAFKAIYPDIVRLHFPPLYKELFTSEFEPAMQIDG
S1P3 agonist: S1P3 (human) receptor agonism; Q99500; S1P3 NFAT-BLA reporter cells, FRET ratio; relative to 1 µM S1P, basal subtracted; activation, % at 4.5 µM; actives 0.1% (n = 60,000); AID 373;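 active means activation above the screen-wide mean plus 3 SD, cut at about 4.5% in these data, passing the limit was not always enough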
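Assay system: stable CHO line with human S1P3, Gα16, NFAT-BLA reporter; Detection: FRET β-lactamase substrate fluorescence, excitation 405 nm, 460/535 nm emission ratio, background-subtracted; Read-out: percent activation versus median 1 µM S1P response, basal-subtracted, per plate; Incubation: cells plated overnight, compound 4 h 37 °C, substrate 2 h RT.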
M1 agonist: M1 muscarinic receptor agonism; actives 3% (n = 64,000); AID 626; B-score at 10 µM; CHO-M1 cells, Fluo-4 calcium fluorescence, agonist mode; hits give high values;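 active means fluorescence rise, raw or as B-score row- and column-corrected plate score, outside the 99.7% band of its plate's samples, either direction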
S1P1 ag-PAM: activates or potentiates agonism at human S1P1 receptor; S1P1 CRE-bla cells, forskolin, beta-lactamase FRET, potentiator mode; S1P1 agonist co-added at EC20, 2 nM; 100% = saturating reference agonist, 0% = basal; activation, % at 9.5 µM; actives 0.57% (n = 56,000); AID 449;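 active means activation above a cutoff set at the mean activation of all tested compounds plus 3 SD, cut at about 54% in these data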;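 further: forskolin at 4 µM as EC80 and the EC20 agonist is SEW2871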
SF1 activator: activators of human nuclear receptor SF-1; Q13285; CHO-K1 Gal4-SF-1 LBD luciferase reporter; % increase over DMSO SF-1-specific signal; activation, % at 10 µM; actives 1.9% (n = 65,000);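 active means activation above the mean activation of all tested compounds plus 3 SD, cut at about 50% in these data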
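System: CHO-K1 cells with Gal4–hSF-1 LBD chimera plus Gal4-driven luciferase; quantity: 4,000 CHO-K1 cells per well; compound: one dose, 10 µM compound, 1% DMSO; times: 20 h compound treatment, 37 °C; measured by: SteadyLite luciferase luminescence; read-out: percent activation versus DMSO; benchmarks: DMSO and mock-transfected background; replicates: one test per compound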
M1 antag conf: confirmation of rat M1 muscarinic receptor antagonists. shares compounds with M1 antag. actives 43% (n = 1,700). CHO-M1 cells, Fluo-4 calcium, ACh EC80 antagonism; hits give low values. calcium response (max-min fluorescence) at 10 µM;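 active means calcium response below the same-plate mean of wells given acetylcholine alone at its 80%-effect dose, minus 3 SD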
mGluR4 antag: selectivity test for M1 antagonists: human mGluR4 receptor | shares compounds with M1 antag | CHO-mGluR4 calcium flux, Fluo-4 fluorescence, glutamate EC80; hits give low values | fluorescence response (max-min) at 10 µM | actives 0.9% (n = 1,700);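 active means fluorescence response below the plate's average for near-maximal glutamate wells, less 3 SD of those wells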;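 further: raw unnormalized fluorescence span taken in the window right after glutamate addition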
Each line names hits and unclear results; the compound was inactive in the other large screens (follow-up assays come after a bar, where shown).

CCCCOc1ccc(CN2CCN(CCO)CC2)cc1	M1 antag -4.77 | M1 antag conf 310 | mGluR4 antag inactive
CC1(C)COC(Nc2ccc(Cl)cc2)=N1	none (no result: S1P1 ag-PAM)
O=C(c1cc(=O)[nH]c2ccc(Br)cc12)N1CCC2(CC1)OCCO2	none
CC1(C)CC(=O)C(C2(O)C(=O)NC(=O)NC2=O)=C(O)C1	none
CCCCOC(=O)C1=C(N)OC2=C(C(=O)CC(C)(C)C2)[C@]12C(=O)N(C)c1ccccc12	none
NC(=O)C1(N2CCCCC2)CCN(Cc2ccccc2)CC1	none
CCCCCCOc1ccc(CN2CCN(CCO)CC2)cc1	M1 antag -5.29 | M1 antag conf 366 | mGluR4 antag inactive
FC(F)(F)c1ccc2c(c1)ncn2C1CCN(Cc2nnnn2C2CCCCC2)CC1	M1 antag -13.5 | M1 antag conf inactive | mGluR4 antag inactive
COC(=O)C(O)(c1ccc(N(C)S(=O)(=O)c2ccccc2)cc1)C(F)(F)F (centres undefined)	M1 antag -10.5 | M1 antag conf inactive | mGluR4 antag inactive
CCn1c(O)c(C=NCc2cccs2)c(=O)[nH]c1=O	none (no result: S1P1 ag-PAM)
COC(=O)CC1=C(C(=O)OC)C2(C(=O)Nc3c(C)cccc32)C(C#N)=C(N)O1 (centres undefined)	none
COc1ccccc1CC1/C(=N/O)C2CCN1CC2 (centres undefined)	M1 antag -2.63 | M1 antag conf inactive | mGluR4 antag inactive
Cc1nn(Cc2ccccc2)c(C)c1C(=O)OCC(=O)Nc1ccccc1SCC#N	none
CCCCOc1ccc(CC2C(=O)N(C)C(=O)N(C)C2=O)cc1	none
COc1cc(Br)cc(CN2CCN(C)CC2)c1O	M1 antag -3.93 | M1 antag conf 378 | mGluR4 antag inactive
CC(C)c1cccc(C(C)C)c1OCCn1ccnc1	M1 antag -2.03 | M1 antag conf 416 | mGluR4 antag inactive
Cc1c(N=Cc2c(O)n(CCc3ccc(F)cc3)c(=O)[nH]c2=O)c(=O)n(-c2ccccc2)n1C	M1 antag -4.76 | M1 antag conf 259 | mGluR4 antag inactive
COc1ccc(Br)cc1CN1CCN(CCO)CC1	none
CC(=NCCN1CCCCC1)c1c(O)n(Cc2ccccc2)c(=O)[nH]c1=O	M1 antag -2.41 | M1 antag conf inactive | mGluR4 antag inactive
O=C(Cc1ccccc1)OCCN1CCCCC1	M1 antag -3.51 | M1 antag conf 507 | mGluR4 antag inactive

High-throughput results as filed in PubChem.
